Compound activity: PubChem, Sanford-Burnham Center for Chemical Genomics
Hits are enriched below; roughly 1.7% of the tested compounds scored in any of these assays.
DNMT1 inh = inhibitors of human DNMT1. inhibition (reported as % activation of signal), % at 10 µM. AID 588458. hit rate 0.83% among 360,000. P26358. DNMT1 molecular beacon, Hinp1I cleavage, fluorescence; in the data active = inhibition above about 50%
Target sequence (P26358 504-1616 limits assumed): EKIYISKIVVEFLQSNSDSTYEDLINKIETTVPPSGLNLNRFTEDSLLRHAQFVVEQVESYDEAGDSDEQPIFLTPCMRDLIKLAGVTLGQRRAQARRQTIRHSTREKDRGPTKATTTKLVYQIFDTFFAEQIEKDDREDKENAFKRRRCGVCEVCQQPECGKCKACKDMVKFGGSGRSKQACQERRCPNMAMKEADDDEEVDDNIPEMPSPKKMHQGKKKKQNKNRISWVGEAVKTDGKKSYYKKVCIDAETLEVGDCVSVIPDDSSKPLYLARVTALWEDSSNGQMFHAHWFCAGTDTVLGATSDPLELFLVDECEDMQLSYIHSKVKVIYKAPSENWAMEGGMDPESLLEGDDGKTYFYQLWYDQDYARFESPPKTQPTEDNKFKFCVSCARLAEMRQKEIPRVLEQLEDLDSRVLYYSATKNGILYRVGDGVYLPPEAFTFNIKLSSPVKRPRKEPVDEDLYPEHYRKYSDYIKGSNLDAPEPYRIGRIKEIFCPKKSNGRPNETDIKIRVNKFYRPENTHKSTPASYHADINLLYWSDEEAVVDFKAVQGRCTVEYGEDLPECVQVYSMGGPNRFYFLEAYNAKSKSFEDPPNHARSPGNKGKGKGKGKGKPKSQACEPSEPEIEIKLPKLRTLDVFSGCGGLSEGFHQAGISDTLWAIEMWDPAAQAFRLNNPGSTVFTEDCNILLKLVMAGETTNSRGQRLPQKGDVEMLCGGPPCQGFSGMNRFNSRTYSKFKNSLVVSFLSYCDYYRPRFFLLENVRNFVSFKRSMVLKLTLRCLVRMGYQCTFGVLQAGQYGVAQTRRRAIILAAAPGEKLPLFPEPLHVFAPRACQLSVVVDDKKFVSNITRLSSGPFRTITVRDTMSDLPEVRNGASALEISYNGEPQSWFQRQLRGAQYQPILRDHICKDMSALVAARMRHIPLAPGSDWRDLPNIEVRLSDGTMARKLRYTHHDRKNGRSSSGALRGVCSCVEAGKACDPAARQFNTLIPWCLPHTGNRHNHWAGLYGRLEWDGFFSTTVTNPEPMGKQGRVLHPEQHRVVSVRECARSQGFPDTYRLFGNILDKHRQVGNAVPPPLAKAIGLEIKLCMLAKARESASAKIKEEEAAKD
Scp-1 inhibitor = inhibitors of human Scp-1 phosphatase | Q9GZU7 | Recombinant Scp1, phosphopeptide, malachite green phosphate absorbance | inhibition, % at 20 µM | hit rate 0.88% among 340,000 | AID 493091;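 active = inhibition above about 50% at 20 µM, limit read from the data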
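Test system: SCP-1 phosphatase catalytic domain, residues 76-261 | Compound dosing: One concentration, 20 µM, with 1.0% DMSO | Schedule: 45 min room-temperature reaction, 5 min colour, 30 min stabiliser | Detection: Absorbance at 630 nm | Read-out basis: % inhibition of SCP-1 phosphate liberation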
LMPTP block = blocks human LMPTP phosphatase; recombinant LMPTP-A, OMFP fluorogenic substrate, fluorescence intensity; hit rate 0.22% among 360,000; inhibition, % at 20 µM; AID 651560;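 active = compounds that cut the enzyme signal by at least half of the control window in the single-dose screen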
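Material: LMPTP-A; amount: 0.625 nM enzyme; doses: single 20 µM dose; times: reaction 50 min, room temperature, dark; technique: fluorescence intensity of OMFP turnover product; benchmarks: no-enzyme and uninhibited controls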
SUMO1-SIM PPI = SUMO1-SIM interaction modulation. P63165. SUMO1 binding to a labelled peptide, TR-FRET, 1 h. inhibition, % at 20 µM. hit rate 0.33% among 360,000. AID 602429; in the data active = inhibition above about 37%
STEP inh = blocks human striatal-enriched tyrosine phosphatase. recombinant STEP, OMFP fluorogenic substrate, fluorescence. inhibition, % at 20 µM. hit rate 0.25% among 360,000. AID 588621;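 active = inhibition at 20 µM, scaled per plate between control wells, above about 37%, limit read from the data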
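System: STEP (striatal-enriched tyrosine phosphatase) enzyme, cell-free; medium: Bis-Tris pH 6.0 buffer with DTT, detergent; dosing: 20 µM, 1% DMSO; times: reaction 20 min, ambient temperature; detection: fluorescence, 480/540 nm; read-out basis: normalized % inhibition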
Large screens that a line does not name were inactive; ! = a repeat was not active.

CC(C)CCOC(=O)c1c(N)n(CC2CCCO2)c2nc3ccccc3nc12 (stereo not drawn)	none
COc1ccc2ccccc2c1CNCCc1ccccc1	none
Cc1ccc(/C=C2\C(=O)NC(=S)N(c3ccc(F)cc3)C2=O)o1	none
C[CH2][Hg][S]c1ccccc1C(=O)O	Scp-1 inhibitor 101.3
O=C(O)c1cc[c]([Hg][Cl])cc1	Scp-1 inhibitor 95.8
COc1ccc(CCN)cc1O	none
CC(=O)CC(c1ccc2c(c1)OCO2)c1c(O)c2ccccc2oc1=O (stereo not drawn)	none (no result: Scp-1 inhibitor)
c1ccc2c(c1)[IH]c1ccccc1-2	DNMT1 inh 53.0
c1ccc2c(c1)-c1cccc3cccc-2c13	none
Cc1ccc(S(=O)(=O)N(c2cc(Cl)c(O)c(Cl)c2)P(=O)(OC(C)C)OC(C)C)cc1	none
NC(N)=Nc1ccc2[nH]c3c(c2c1)C[C@@]1(O)[C@H]2Cc4ccc(O)c5c4[C@@]1(CCN2CC1CC1)[C@H]3O5	Scp-1 inhibitor 98.5
CCn1nc(/C=C/c2ccccc2)nc2c(=O)n(C)c(=O)nc1-2	DNMT1 inh 108.3, LMPTP block 61.5, STEP inh 69.2
Nc1ccc(CC2=NCCN2)cc1	DNMT1 inh 56.9
Cc1ccccc1NC(=NCCCN1CC1)Nc1ccccc1C	SUMO1-SIM PPI 34.3
CC1=NCCc2c1[nH]c1cc(O)ccc21	DNMT1 inh 163.0
CC(C)COC(=O)c1ccccc1C(=O)OCC(C)C	none
CCCC1(CCO)C(=O)NC(=S)NC1=O	none
COc1cccc(N2C(=O)NC(=O)/C(=C/c3ccc([N+](=O)[O-])s3)C2=O)c1	SUMO1-SIM PPI 47.1
CC(C)OC(=O)c1c(N)n(CC2CCCO2)c2nc3ccccc3nc12 (stereo not drawn)	SUMO1-SIM PPI 42.1
Cc1cc(C(C#N)c2ccc(Cl)cc2)c(Cl)cc1NC(=O)c1cc(I)cc(I)c1O (stereo not drawn)	DNMT1 inh 74.1, SUMO1-SIM PPI 50.9
CC(=O)c1ccc2c(c1)C1C(Cl)C(Sc3ccccc3[N+](=O)[O-])CC1C(C(=O)O)N2 (stereo not drawn)	DNMT1 inh 114.2, LMPTP block 77.8, SUMO1-SIM PPI 84.4
O=C1NC(=O)N(Cc2ccc(F)cc2)C(=O)/C1=C\c1ccc([N+](=O)[O-])s1	SUMO1-SIM PPI 57.9
COC(=O)C1=C(c2ccc(Cl)c(C(F)(F)F)c2)C[C@@H]2CC[C@H]1N2C(=O)N1CCC(C)CC1	none
O=[N+]([O-])c1c2ccccc2cc2ccccc12	none
NCCc1cc(O)c(O)cc1O	DNMT1 inh 118.2, LMPTP block 78.7, SUMO1-SIM PPI 46.9
NC(=O)C1CCN(/C=C2\C(=O)NC(=O)N(Cc3ccco3)C2=O)CC1	DNMT1 inh 52.0, Scp-1 inhibitor 69.2
O=C(O)c1cccc2c1NC(C(=O)O)C1CC(Sc3ccccc3[N+](=O)[O-])C(Cl)C21 (stereo not drawn)	DNMT1 inh 103.9, Scp-1 inhibitor 55.5, LMPTP block 79.1, SUMO1-SIM PPI 87.8, STEP inh 98.1
Cc1ccc(N2C(=O)/C(=C/c3ccc(CN(CCC#N)S(C)(=O)=O)o3)C(=O)NC2=S)cc1	DNMT1 inh 110.2, SUMO1-SIM PPI 39.5
COC(=O)Nc1ccc(N=C(N)N[N+](=O)[O-])cc1	none
CC(C)c1cc(Br)c(NC(=O)Nc2cccnc2)c(Br)c1	none
C[C@H]1OC[C@@H](C[N+](C)(C)C)O1	Scp-1 inhibitor 101.3
C[C@@H]1CN([C@H](C)CO)C(=O)CCCn2nncc2CO[C@@H]1CN(C)C(=O)Oc1ccccc1	none (no result: Scp-1 inhibitor)
COC(=O)c1nc(-c2ccc3c(n2)C(=O)C(N)=C(OC)C3=O)c(N)c(-c2ccc(OC)c(OC)c2O)c1C	DNMT1 inh 86.1
COc1ccc2c3c([nH]c2c1)C(C)=NCC3	none
Cc1c(C)c2ccc(OCC(=O)N3C[C@H]4C[C@@H](C3)c3cccc(=O)n3C4)cc2oc1=O	none
CC1OC(C[N+](C)(C)C)CC1O (stereo not drawn)	none
COc1ccc(N2C(=O)NC(=O)/C(=C\c3ccc([N+](=O)[O-])s3)C2=O)cc1	none
COc1ccc(CN2C(=O)NC(=O)/C(=C/c3ccc([N+](=O)[O-])s3)C2=O)cc1	DNMT1 inh 50.8, SUMO1-SIM PPI 64.8
CCc1ccc(N2C(=O)NC(=O)/C(=C/c3cccn3CCOc3ccc(C)cc3)C2=O)cc1	none
CCn1nc(-c2cccs2)nc2c(=O)n(C)c(=O)nc1-2	DNMT1 inh 118.7, LMPTP block 63.1, STEP inh 65.1
Cc1ccccc1NC(=O)c1cc(-c2ccccc2)n(CCCN2CCOCC2)c1C	none
Cc1cc(/C=C2/C(=O)NC(=O)N(Cc3ccco3)C2=O)c(C)n1-c1ccccc1	DNMT1 inh 55.4
CCC1(C2=NCCN2)Cc2ccccc2O1 (stereo not drawn)	none
O=C1NC(=O)N(Cc2ccco2)C(=O)/C1=C/c1ccc(-c2cccc([N+](=O)[O-])c2)o1	DNMT1 inh 97.7, Scp-1 inhibitor 82.1, SUMO1-SIM PPI 37.6
Cc1ccc(/C=C2/Sc3ccc(C(=O)N4CCC5(CC4)OCCO5)cc3NC2=O)cc1	none
Cc1ccccc1N1C(=O)NC(=O)/C(=C\c2ccc3c(c2)CCCN3Cc2ccccc2)C1=O	none
CC[n+]1c(/C=C/C=C/c2ccc(N(C)C)cc2)sc2ccccc21	LMPTP block 90.5
Nc1c(C(=O)NCc2ccco2)c2nc3ccccc3nc2n1Cc1ccc(F)cc1	SUMO1-SIM PPI 40.2
C(#CCN1CCCC1)CN1CCCC1	none
Cc1cccc(OCCn2cccc2/C=C2/C(=O)NC(=O)N(Cc3ccco3)C2=O)c1	DNMT1 inh 59.7
O=C1NC(=S)NC(=O)C1=Cc1ccc2c(c1)CCN2CCCCl	DNMT1 inh 102.3, Scp-1 inhibitor 90.8, LMPTP block 76.5, SUMO1-SIM PPI 75.8, STEP inh 60.3
COc1ccc(N2C(=O)NC(=O)/C(=C/c3ccc([N+](=O)[O-])s3)C2=O)cc1	SUMO1-SIM PPI 38.3
O=C1NC(=O)N(Cc2ccco2)C(=O)/C1=C\c1cccn1CCOc1ccc(Cl)cc1	DNMT1 inh 59.3
COc1ccccc1NC(=O)c1cn(CCC#N)nc1-c1cccc(Cl)c1	none
COc1ccc(-n2c(/C=C/c3ccc(O)cc3)nc3ccccc3c2=O)cc1	none
CCCc1cc(=O)oc2cc(OCC(=O)N3CCC(C(=O)O)(c4ccccc4)CC3)ccc12	none
COc1cc(CC2(CCc3ccncc3)C(=O)N(C)C(=O)N(C)C2=O)cc(OC)c1OC	none
Cc1cc(=O)oc2c(C)c(OCC(=O)N3CCN(Cc4ccccc4)CC3)ccc12	none
S=C=Nc1cccc(C2(N3CCCCC3)CCCCC2)c1	none
CC(=O)c1cn(CC(=O)NCCc2c[nH]c3ccccc23)c2ccccc12	none
CN(C)c1ccc(/C=C/c2cc[n+](C)c3ccccc23)cc1	LMPTP block 54.7!
Cc1sc2ccccc2c1CC1=NCCN1	none
CCCCNC(=O)c1c(N)n(Cc2ccc3c(c2)OCO3)c2nc3ccccc3nc12	SUMO1-SIM PPI 63.6
